ChEMBL document CHEMBL1129642, “Design, synthesis, and evaluation of 2 beta-alkenyl penam sulfone acids as inhibitors of beta-lactamases” (J Med Chem, 1996)
Calls of active or inactive are those of the source. No cut-off for these calls is given here.

What was measured:
Citrobacter freundii [1] = experiment: (§1) Compound was tested for inhibition of Citrobacter freundii 1928 in combination with Ceftriaxone (expressed in MIC).; format: functional, organism-based
Summary of the method: (§2)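 MICs determined by serial 2-fold dilution in Mueller-Hinton broth with an inoculum of approximately 10⁵ cfu/mL. The test compound was combined with ceftriaxone.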

[2] = (§3) Compound was tested for inhibition of TEM-3, class A of beta-lactamases.; set-up: species or system Escherichia coli
Beta-lactamase [3] = biological target: T1, Beta-lactamase (Pseudomonas aeruginosa (strain ATCC 15692 / PAO1 / 1C / PRS 101 / LMG12228), UniProt P24735); experiment: Compound was tested for inhibition of Pseudomonas aeruginosa 18SH, class C of Beta-lactamase
T1 sequence (P24735 whole entry): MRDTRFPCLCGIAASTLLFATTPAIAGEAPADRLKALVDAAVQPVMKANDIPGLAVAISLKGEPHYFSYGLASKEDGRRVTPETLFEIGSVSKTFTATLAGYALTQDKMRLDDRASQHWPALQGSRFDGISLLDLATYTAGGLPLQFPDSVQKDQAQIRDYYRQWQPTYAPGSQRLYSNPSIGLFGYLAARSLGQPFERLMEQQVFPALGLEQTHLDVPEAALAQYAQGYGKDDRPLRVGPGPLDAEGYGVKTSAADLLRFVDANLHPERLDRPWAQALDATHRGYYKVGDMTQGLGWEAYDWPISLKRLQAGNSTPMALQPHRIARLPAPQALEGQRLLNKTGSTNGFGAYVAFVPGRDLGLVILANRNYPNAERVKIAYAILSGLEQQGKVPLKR

Pseudomonas aeruginosa [4] = experiment: Compound was tested for inhibition of Pseudomonas aeruginosa 18SH in combination with Ceftriaxone (expressed in MIC).; format: functional, organism-based; summary of the method: as §2
Beta-lactamase [5] = biological target: T2, Beta-lactamase (Bacillus licheniformis, UniProt P00808); experiment: Compound was tested for inhibition of Bacillus licheniformis 749/C, class A of Beta-lactamase
T2 sequence (P00808 whole entry): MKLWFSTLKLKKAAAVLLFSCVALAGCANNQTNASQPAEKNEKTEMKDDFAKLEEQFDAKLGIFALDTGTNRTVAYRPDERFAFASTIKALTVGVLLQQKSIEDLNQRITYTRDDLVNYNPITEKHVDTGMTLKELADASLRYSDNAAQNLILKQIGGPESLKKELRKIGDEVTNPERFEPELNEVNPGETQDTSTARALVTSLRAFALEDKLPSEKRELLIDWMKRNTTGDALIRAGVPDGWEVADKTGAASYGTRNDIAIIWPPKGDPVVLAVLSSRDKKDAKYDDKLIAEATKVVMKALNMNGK

[6] = Compound was tested for inhibition of pTEM-4 from Escherichia coli in combination with Ceftriaxone; NA = Not active; summary of the method: as §2
[7] = Compound was tested for inhibition of pTEM-3 from Escherichia coli in combination with Ceftriaxone (expressed in MIC).; summary of the method: as §2
Enterobacter cloacae [8] = experiment: Compound was tested for inhibition of Ent. cloacae 908R in combination with Ceftriaxone (expressed in MIC).; format: functional, organism-based; summary of the method: as §2
[9] = (§4) Compound was tested for inhibition of TEM-1, class A of beta-lactamases.; set-up: species or system Escherichia coli
Beta-lactamase [10] = biological target: Beta-lactamase (Escherichia coli K-12, UniProt P00811); experiment: Compound was tested for inhibition of Escherichia coli AmpC, class C of Beta-lactamase
Sequence of Beta-lactamase (Escherichia coli K-12, UniProt P00811) (P00811 whole entry): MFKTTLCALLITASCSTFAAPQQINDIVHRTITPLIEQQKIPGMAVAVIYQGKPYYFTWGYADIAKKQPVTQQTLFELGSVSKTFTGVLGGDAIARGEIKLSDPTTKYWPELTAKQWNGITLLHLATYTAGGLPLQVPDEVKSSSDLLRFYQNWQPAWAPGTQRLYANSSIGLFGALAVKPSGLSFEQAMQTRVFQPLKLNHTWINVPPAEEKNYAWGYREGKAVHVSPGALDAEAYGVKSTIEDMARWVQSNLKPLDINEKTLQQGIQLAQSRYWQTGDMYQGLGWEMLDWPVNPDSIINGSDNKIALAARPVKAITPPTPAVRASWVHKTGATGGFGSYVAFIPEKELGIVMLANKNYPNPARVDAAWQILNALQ

Citrobacter freundii [11] = experiment: Compound was tested for inhibition of Citrobacter freundii 1928 in combination with Ceftriaxone; Not active; format: functional, organism-based; summary of the method: as §2
[12] = as §4; format: functional, Escherichia coli
[13] = Compound was tested for inhibition of pTEM-4 from Escherichia coli in combination with Ceftriaxone; format: functional; summary of the method: as §2
[14] = as §3; format: functional, Escherichia coli
Bacillus licheniformis = experiment: Compound was tested for inhibition of Bacillus licheniformis 749/C, class A of beta-Lactamases.; format: functional, organism-based
Enterobacter cloacae [15] = experiment: (§5) Compound was tested for inhibition of Ent. cloacae 908R in combination with Ceftriaxone; format: functional; summary of the method: as §2
Pseudomonas aeruginosa [16] = experiment: Compound was tested for inhibition of Pseudomonas aeruginosa 18SH in combination with Ceftriaxone; format: functional; summary of the method: as §2
[17] = Compound was tested for inhibition of pTEM-3 from Escherichia coli in combination with Ceftriaxone; format: functional; summary of the method: as §2
Citrobacter freundii [18] = experiment: Compound was tested for inhibition of Citrobacter freundii 1928 in combination with Ceftriaxone; format: functional; summary of the method: as §2
Beta-lactamase L1 = Beta-lactamase L1 (Stenotrophomonas maltophilia, UniProt P52700); experiment: Compound was tested for inhibition of Beta-lactamase from Xanthomonas maltophila 328
Sequence of Beta-lactamase L1 (P52700 whole entry): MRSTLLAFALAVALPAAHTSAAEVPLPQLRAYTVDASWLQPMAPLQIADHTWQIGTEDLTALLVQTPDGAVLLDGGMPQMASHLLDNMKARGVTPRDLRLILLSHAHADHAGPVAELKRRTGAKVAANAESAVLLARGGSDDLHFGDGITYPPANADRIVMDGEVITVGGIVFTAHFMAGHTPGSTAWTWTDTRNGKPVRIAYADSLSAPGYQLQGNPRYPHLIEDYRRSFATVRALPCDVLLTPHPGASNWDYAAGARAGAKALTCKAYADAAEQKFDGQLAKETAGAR

Escherichia coli [19] = experiment: (§6) Compound was tested for the half saturation constant derived from concentration dependence studies in Escherichia coli TEM-3.; format: functional
Summary of the method: (§7)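 Purified β-lactamases (C. freundii 1928, E. coli SNO3, TEM-3, SHV-2) reacted with inhibitor. K_S is the half-saturation constant for forming the acyl-enzyme complex, taken from the concentration dependence of that reaction. It was obtained together with the acylation rate k_on and the acyl-enzyme breakdown rate k_off, using previously published kinetic methods.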

Beta-lactamase OXA-1 = Beta-lactamase OXA-1 (Escherichia coli, UniProt P13661); experiment: Compound was tested for inhibition of Beta-lactamase from OXA-1
Sequence of Beta-lactamase OXA-1 (P13661 whole entry): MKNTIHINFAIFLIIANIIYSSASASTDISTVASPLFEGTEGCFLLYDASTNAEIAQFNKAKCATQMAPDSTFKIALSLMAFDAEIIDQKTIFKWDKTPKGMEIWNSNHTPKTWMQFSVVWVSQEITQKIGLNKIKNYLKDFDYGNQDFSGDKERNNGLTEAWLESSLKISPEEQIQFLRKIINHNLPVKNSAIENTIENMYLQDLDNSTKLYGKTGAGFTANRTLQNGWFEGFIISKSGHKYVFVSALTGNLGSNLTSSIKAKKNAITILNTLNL

[20] = biological target: Penicillin-binding protein 2b (Staphylococcus aureus, UniProt Q9XDB3); experiment: Compound was tested for inhibition of Penicillin-binding protein 3 from Staphylococcus aureus (Schoch).
Sequence of Penicillin-binding protein 2b (Q9XDB3 whole entry, the tested form may be a part): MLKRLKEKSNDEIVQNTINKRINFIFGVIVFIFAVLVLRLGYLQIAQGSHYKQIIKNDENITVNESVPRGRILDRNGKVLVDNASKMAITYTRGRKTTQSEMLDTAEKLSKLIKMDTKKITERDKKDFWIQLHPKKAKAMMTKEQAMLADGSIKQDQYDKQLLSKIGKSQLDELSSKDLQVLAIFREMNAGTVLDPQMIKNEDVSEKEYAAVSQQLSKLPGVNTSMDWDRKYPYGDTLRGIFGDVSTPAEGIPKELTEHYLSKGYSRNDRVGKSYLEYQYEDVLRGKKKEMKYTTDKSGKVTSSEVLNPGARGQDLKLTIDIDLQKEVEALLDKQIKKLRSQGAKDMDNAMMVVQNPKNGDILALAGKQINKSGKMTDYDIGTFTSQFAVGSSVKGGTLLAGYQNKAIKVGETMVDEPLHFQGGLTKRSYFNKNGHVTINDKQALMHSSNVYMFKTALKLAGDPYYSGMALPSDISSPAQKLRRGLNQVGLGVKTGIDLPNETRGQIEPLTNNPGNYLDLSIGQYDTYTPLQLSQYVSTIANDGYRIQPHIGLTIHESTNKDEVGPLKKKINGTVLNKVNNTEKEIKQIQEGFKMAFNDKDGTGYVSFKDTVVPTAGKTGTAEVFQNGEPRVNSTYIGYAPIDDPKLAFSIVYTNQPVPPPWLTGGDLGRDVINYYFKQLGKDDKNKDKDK
Summary of the method: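 Competition for penicillin binding measured on S. aureus Schoch membrane fragments with 14C-labelled benzylpenicillin as the probe. The value is the IC50 (µM) for the PBP 3 band.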

Beta-lactamase TEM [21] = biological target: T3, Beta-lactamase TEM (Escherichia coli, UniProt P62593); experiment: Compound was tested for inhibition of Beta-lactamase from RTEM-1
T3 sequence (P62593 whole entry): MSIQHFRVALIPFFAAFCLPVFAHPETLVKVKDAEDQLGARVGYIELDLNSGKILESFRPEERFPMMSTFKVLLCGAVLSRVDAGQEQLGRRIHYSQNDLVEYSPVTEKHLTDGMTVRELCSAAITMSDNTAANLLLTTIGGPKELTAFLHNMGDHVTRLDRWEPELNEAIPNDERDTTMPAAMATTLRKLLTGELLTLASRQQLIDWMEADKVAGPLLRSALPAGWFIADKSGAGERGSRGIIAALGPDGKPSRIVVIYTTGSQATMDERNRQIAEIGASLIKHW

[22] = biological target: PBP3 from Escherichia coli (K-12) (Escherichia coli, UniProt P0AD68); experiment: Compound was tested for inhibition of Penicillin-binding protein 3 from Escherichia coli.
Sequence of PBP3 from Escherichia coli (K-12) (P0AD68 whole entry, looked up): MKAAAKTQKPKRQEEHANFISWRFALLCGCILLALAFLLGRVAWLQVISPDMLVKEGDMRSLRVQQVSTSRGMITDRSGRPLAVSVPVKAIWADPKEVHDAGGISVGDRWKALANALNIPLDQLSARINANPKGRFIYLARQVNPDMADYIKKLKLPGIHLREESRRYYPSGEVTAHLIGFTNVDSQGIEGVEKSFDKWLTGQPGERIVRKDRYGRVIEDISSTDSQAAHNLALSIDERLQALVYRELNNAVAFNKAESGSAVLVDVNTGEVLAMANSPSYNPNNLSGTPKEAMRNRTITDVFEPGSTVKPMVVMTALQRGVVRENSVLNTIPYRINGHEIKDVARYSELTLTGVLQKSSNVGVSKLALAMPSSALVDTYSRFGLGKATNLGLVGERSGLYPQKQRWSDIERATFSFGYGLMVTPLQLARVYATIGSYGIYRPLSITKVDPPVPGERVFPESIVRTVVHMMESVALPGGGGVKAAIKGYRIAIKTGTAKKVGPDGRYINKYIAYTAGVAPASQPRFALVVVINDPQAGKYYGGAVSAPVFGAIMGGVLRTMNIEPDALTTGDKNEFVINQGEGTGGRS

Citrobacter freundii [23] = experiment: as §1; format: functional, organism-based; remark: listed apart in the source
Beta-lactamase [24] = biological target: T2, Beta-lactamase; experiment: Compound was tested for inhibition of Beta-lactamase from Bacillus licheniformis 749/C
Beta-lactamase TEM [25] = biological target: T3, Beta-lactamase TEM; experiment: Compound was tested for inhibition of Beta-lactamase from RTEM-2
Beta-lactamase [26] = biological target: T1, Beta-lactamase; experiment: Compound was tested for inhibition of Beta-lactamase from Pseudomonas aeruginosa GN10362
Escherichia coli [27] = experiment: (§8) Compound was tested for the half saturation constant derived from concentration dependence studies in Escherichia coli SNO3.; format: functional; summary of the method: as §7
Beta-lactamase [28] = biological target: Beta-lactamase (Staphylococcus aureus, UniProt P00807); experiment: Compound was tested for inhibition of Beta-lactamase from Staphylococcus aureus PCI
Sequence of Beta-lactamase (Staphylococcus aureus, UniProt P00807) (P00807 whole entry): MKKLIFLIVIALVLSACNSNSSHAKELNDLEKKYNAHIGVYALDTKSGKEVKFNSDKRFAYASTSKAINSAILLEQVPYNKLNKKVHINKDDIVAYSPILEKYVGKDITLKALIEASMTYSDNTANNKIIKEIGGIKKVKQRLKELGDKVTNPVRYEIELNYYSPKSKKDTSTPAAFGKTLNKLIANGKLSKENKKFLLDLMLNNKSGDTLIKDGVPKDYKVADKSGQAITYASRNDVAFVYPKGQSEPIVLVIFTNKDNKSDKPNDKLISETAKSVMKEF

Citrobacter freundii [29] = experiment: (§9) Compound was tested for the half saturation constant derived from concentration dependence studies in Citrobacter freundii; format: functional; summary of the method: as §7
[30] = biological target: Metallo-beta-lactamase type 2 (Bacteroides fragilis, UniProt P25910); experiment: Compound was tested for inhibition of Beta-lactamase from Bacteroides fragilis BF 101
Sequence of Metallo-beta-lactamase type 2 (P25910 whole entry): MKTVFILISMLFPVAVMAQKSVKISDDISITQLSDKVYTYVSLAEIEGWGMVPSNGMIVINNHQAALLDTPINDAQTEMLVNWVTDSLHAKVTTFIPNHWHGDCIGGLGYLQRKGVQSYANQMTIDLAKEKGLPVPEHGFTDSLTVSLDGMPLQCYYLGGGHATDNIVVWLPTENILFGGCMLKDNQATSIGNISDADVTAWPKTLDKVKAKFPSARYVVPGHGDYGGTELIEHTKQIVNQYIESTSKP

Beta-lactamase [31] = biological target: T1, Beta-lactamase; experiment: Compound was tested for inhibition of Beta-lactamase from Pseudomonas aeruginosa MK-1184
Beta-lactamase SHV-1 = Beta-lactamase SHV-1 (Escherichia coli, UniProt P0AD63); experiment: Compound was tested for inhibition of Beta-lactamase from SHV-2
Sequence of Beta-lactamase SHV-1 (P0AD63 22-286 limits assumed): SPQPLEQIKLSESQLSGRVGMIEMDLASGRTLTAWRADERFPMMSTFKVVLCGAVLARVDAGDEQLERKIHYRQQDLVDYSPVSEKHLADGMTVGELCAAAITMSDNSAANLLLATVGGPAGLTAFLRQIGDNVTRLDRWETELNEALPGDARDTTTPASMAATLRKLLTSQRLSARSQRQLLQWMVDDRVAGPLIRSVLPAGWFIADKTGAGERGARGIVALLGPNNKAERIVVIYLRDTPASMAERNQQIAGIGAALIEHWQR

Escherichia coli [32] = experiment: (§10) Compound was tested for the half saturation constant derived from concentration dependence studies in Escherichia coli SHV-2.; format: functional; summary of the method: as §7
Beta-lactamase pse-1 = Beta-lactamase pse-1 (Escherichia coli, UniProt Q2V0Y6); experiment: Compound was tested for inhibition of Beta-lactamase from PSE-1
Sequence of Beta-lactamase pse-1 (Q2V0Y6 whole entry): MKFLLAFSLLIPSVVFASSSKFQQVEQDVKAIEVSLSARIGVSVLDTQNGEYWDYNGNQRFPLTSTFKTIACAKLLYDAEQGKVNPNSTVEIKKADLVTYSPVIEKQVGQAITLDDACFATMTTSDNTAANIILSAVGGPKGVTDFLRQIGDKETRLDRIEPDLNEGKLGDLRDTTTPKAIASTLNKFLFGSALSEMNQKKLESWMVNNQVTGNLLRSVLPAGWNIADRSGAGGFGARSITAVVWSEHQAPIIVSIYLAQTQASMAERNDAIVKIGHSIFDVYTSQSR

Enterobacter cloacae [33] = experiment: as §5; format: functional, organism-based; summary of the method: as §2
Escherichia coli [34] = experiment: as §8; format: organism-based; summary of the method: as §7
Escherichia coli [35] = experiment: as §6; format: organism-based; summary of the method: as §7
Citrobacter freundii [36] = experiment: as §9; format: organism-based; summary of the method: as §7
Escherichia coli [37] = experiment: as §10; format: organism-based; summary of the method: as §7

Structure (SMILES) | IC50 [12] [µM] | MIC [13] [µg/mL] | IC50 [14] [nM] | IC50 (Bacillus licheniformis) [µM] | MIC (Enterobacter cloacae [15]) [µg/mL] | MIC (Pseudomonas aeruginosa [16]) [µg/mL] | MIC [17] [µg/mL] | MIC (Citrobacter freundii [18]) [µg/mL] | also measured
CCOC(=O)/C=C\[C@@]1(C)[C@H](C(=O)O)N2C(=O)C[C@H]2S1(=O)=O |  |  |  |  |  |  |  |  | MIC (Citrobacter freundii [1]): 4 mg/L; IC50 [2]: 460 nM; IC50 (Beta-lactamase [3]): 15 µM; MIC (Pseudomonas aeruginosa [4]): > 16 mg/L; IC50 (Beta-lactamase [5]): 2900 nM; MIC [6]: Not Active; MIC [7]: < 0.25 mg/L; MIC (Enterobacter cloacae [8]): 8 mg/L; IC50 [9]: 14 µM; IC50 (Beta-lactamase [10]): 61 µM
C[C@]1(C=CC(N)=O)[C@H](C(=O)O)N2C(=O)C[C@H]2S1(=O)=O | 13 | 0.5 | 54 | 6 | 8 | 16 | < 0.25 |  | NA (Citrobacter freundii [11]): inactive
C[C@]1(/C=C/c2nnco2)[C@H](C(=O)[O-])N2C(=O)C[C@H]2S1(=O)=O.[Na+] | 12 | 2 | 220 | 1.7 | 8 | 16 | 0.5 | 4 | 
C[C@]1(C=CC#N)[C@H](C(=O)O)N2C(=O)C[C@H]2S1(=O)=O [Ro-481220] |  |  |  | 0.32 |  |  |  |  | IC50 (Beta-lactamase L1): 0.024 mM; Ks (Escherichia coli [19]): 0.56 µM; IC50 (Beta-lactamase OXA-1): 100 nM; IC50 [20]: 170 µM; IC50 (Beta-lactamase TEM [21]): 1070 nM; IC50 [22]: > 340 µM; MIC (Citrobacter freundii [23]): 1 mg/L; MIC (Pseudomonas aeruginosa [4]): 4 mg/L; IC50 (Beta-lactamase [24]): 320 nM; IC50 (Beta-lactamase TEM [25]): 980 nM; IC50 (Beta-lactamase [26]): 860 nM; Ks (Escherichia coli [27]): 377 µM; IC50 (Beta-lactamase [28]): 250 nM; MIC (Enterobacter cloacae [8]): 1 mg/L; Ks (Citrobacter freundii [29]): 125 µM; IC50 [30]: 200 µM; IC50 (Beta-lactamase [31]): 1970 nM; IC50 (Beta-lactamase SHV-1): 540 nM; Ks (Escherichia coli [32]): 2.3 µM; IC50 (Beta-lactamase pse-1): 90 nM
C[C@]1(/C=C\Cl)[C@H](C(=O)[O-])N2C(=O)C[C@H]2S1(=O)=O.[Na+] | 5.6 | 1 | 60 | 6.6 | 4 | 4 | 0.25 | 4 | 
C[C@]1(/C=C/COC(N)=O)[C@H](C(=O)O)N2C(=O)C[C@H]2S1(=O)=O | 9.1 | 4 | 760 | 6.5 |  | 8 | 1 | 4 | MIC (Enterobacter cloacae [33]): 8 mg/L
C[C@]1(Cn2ccnn2)[C@H](C(=O)O)N2C(=O)C[C@H]2S1(=O)=O [TAZOBACTAM] |  |  |  |  |  |  |  |  | IC50 (Beta-lactamase L1): 4 mM; Ks (Escherichia coli [34]): 325 µM; Ks (Escherichia coli [35]): 0.74 µM; Ks (Citrobacter freundii [36]): 110 µM; Ks (Escherichia coli [37]): 5 µM
C[C@]1(/C=C\C(N)=O)[C@H](C(=O)O)N2C(=O)C[C@H]2S1(=O)=O | 1.2 | 2 | 130 | 3.4 | 4 | 4 | 0.25 | 2 | 
